In ChEMBL document CHEMBL3045566, “Phytochemicals from Cunninghamia konishii Hayata act as antifungal agents” (2012):

Tests used:
Format in all cases: functional
[1] = tested on: Trametes versicolor; assay: Antifungal activity against Trametes versicolor BCRC 35253 wood decay fungi assessed as reduction of fungi mycelium growth at 100 ug/ml
Outline: (§1)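 Fungi kept on potato dextrose agar at 4 °C. Samples dissolved in 150 μL ethanol and mixed into 15 mL PDA to give the final concentration. A 5 mm mycelial plug from the culture edge was placed centrally on each 9-cm plate. Plates were held in the dark at 26 ± 2 °C and 70% RH. Antifungal index was scored once control plates without test material were fully overgrown.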

[2] = tested on: Lenzites betulinus; assay: Antifungal activity against Lenzites betulinus BCRC 35296 assessed as reduction of fungi mycelium growth at 100 ug/ml; outline: as §1
[3] = tested on: Gloeophyllum trabeum; assay: Antifungal activity against Gloeophyllum trabeum BCRC 31614 (wood decay fungi) assessed as reduction of fungi mycelium growth at 100 ug/ml; outline: as §1
[4] = tested on: Laetiporus sulphureus; assay: Antifungal activity against Laetiporus sulphureus BCRC 35305 (wood decay fungi) assessed as reduction of fungi mycelium growth at 100 ug/ml; outline: as §1

| SMILES | inhibition at 100 µg/mL [1] [%] | inhibition at 100 µg/mL [2] [%] | inhibition at 100 µg/mL [3] [%] | inhibition at 100 µg/mL [4] [%] |
| --- | --- | --- | --- | --- |
| C[C@@H]1CC[C@H]2C(C)(C)[C@H]3C[C@@]12CC[C@@]3(C)O [CEDROL] | 74.8 | 95.5 | 68.3 | 100 |
| CCCCCCCCCC[N+](C)(C)CCCCCCCCCC [DIDECYLDIMETHYLAMMONIUM CHLORIDE] | 100 | 100 | 100 | 100 |
| CC1=C[C@@H]2[C@@H](CC1)[C@@](C)(O)CC[C@H]2C(C)C [T-CADINOL] | 51.4 | 100 | 100 | 100 |
| CC1=C[C@H]2[C@H](C(C)C)CC[C@](C)(O)[C@H]2CC1 [T-MUUROLOL] | 39.5 | 100 | 100 | 100 |
| C=CC(=C)CC[C@@H]1[C@@]2(C)CCCC(C)(C)[C@@H]2CC[C@@]1(C)O [ISOABIENOL] | 27.8 | 25.6 | 6.8 | 8.2 |
